According to ChEMBL document CHEMBL1122960, “Acyclic analogues of 2'-deoxynucleosides related to 9-[(1,3-dihydroxy-2-propoxy)methyl]guanine as potential antiviral agents” (1985):
pIC50: −log10 of the molar value.

Assays:
Format in all cases: functional
[1] = tested on: Vero; experiment: Antiviral activity was determined in plaque reduction assay in vero cells against HSV-1 F strain; conditions: Chlorocebus sabaeus, read-out: ID50 (the source's name)
In short: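 Vero cells were infected with HSV-1 (F strain) and then treated with the nucleoside analogue. ID50 is the dose giving a 50% reduction in plaque number relative to untreated controls.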

[2] = tested on: Mus musculus; experiment: Effect of oral treatment on HSV-2 encephalitis infection in mice and survivors/total was reported at a dose 20 mg/kg; 5/20
In short: (§1)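 Female Swiss-Webster mice, about 20 g, were infected intraperitoneally with 5 × 10⁴ PFU HSV-2 (strain G), roughly ten LD50. Drug was given orally once daily for 4 days, beginning 24 h after infection, with a placebo group included. Read-outs were survivors/total and mean survival time in days.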

[3] = tested on: Mus musculus; experiment: Effect of oral treatment on HSV-2 encephalitis infection in mice and mean survival time was reported at a dose 20 mg/kg; in short: as §1
[4] = tested on: Mus musculus; experiment: Effect of oral treatment on HSV-2 encephalitis infection in mice and survivors/total was reported at a dose 10 mg/kg; 4/20; in short: as §1
[5] = tested on: Mus musculus; experiment: Effect of oral treatment on HSV-2 encephalitis infection in mice and survivors/total was reported at a dose 40 mg/kg; 7/20; in short: as §1
[6] = tested on: Mus musculus; experiment: Effect of oral treatment on HSV-2 encephalitis infection in mice and mean survival time was reported at a dose 40 mg/kg; in short: as §1
[7] = tested on: Mus musculus; experiment: Effect of oral treatment on HSV-2 encephalitis infection in mice and mean survival time was reported at a dose 10 mg/kg; in short: as §1
[8] = tested on: Mus musculus; experiment: Effect of oral treatment on HSV-2 encephalitis infection in mice and survivors/total was reported at a dose 20 mg/kg; 8/20; in short: as §1
[9] = tested on: Mus musculus; experiment: Effect of oral treatment on HSV-2 encephalitis infection in mice and survivors/total was reported at a dose 10 mg/kg; 5/20; in short: as §1
[10] = tested on: Mus musculus; experiment: Effect of oral treatment on HSV-2 encephalitis infection in mice and mean survival time was reported at a dose 5 mg/kg; in short: as §1
[11] = tested on: Mus musculus; experiment: Effect of oral treatment on HSV-2 encephalitis infection in mice and survivors/total was reported at a dose 5 mg/kg; 8/20; in short: as §1

Nc1ncnc2c1ncn2COC(CO)CO
pIC50 [1]: < 4.00

Nc1nc(S)c2ncn(COC(CO)CO)c2n1
pIC50 [1]: 5.05

Nc1nc(N)c2ncn(COC(CO)CO)c2n1
Survival [2]: 5
Survival time [3]: 10.9 days
pIC50 [1]: 5.48
Survival [4]: 4
Survival [5]: 7
Survival time [6]: 11.5 days
Survival time [7]: 10.8 days

Nc1nc(=O)n(COC(CO)CO)cc1F
pIC50 [1]: < 4.00

Nc1ncc2ncn(COC(CO)CO)c2n1
pIC50 [1]: 4.80

O=c1[nH]c(=O)n(COC(CO)CO)cc1F
pIC50 [1]: < 4.00

Cc1cn(COC(CO)CO)c(=O)[nH]c1=O
pIC50 [1]: < 4.00

Nc1ccn(COC(CO)CO)c(=O)n1
pIC50 [1]: < 4.00

O=c1[nH]c(=O)n(COC(CO)CO)cc1Br
pIC50 [1]: < 4.00

O=c1ccn(COC(CO)CO)c(=O)[nH]1
pIC50 [1]: < 4.00

Nc1nc(=O)ccn1COC(CO)CO
pIC50 [1]: < 4.00

Nc1nc2c(ncn2COCCO)c(=O)[nH]1 [ACYCLOVIR]
pIC50 [1]: 6.30

Nc1nc2c(ncn2COC(CO)CO)c(=O)[nH]1 [GANCICLOVIR]
Survival time [3]: 13.8 days
pIC50 [1]: 6.70
Survival [8]: 8
Survival [9]: 5
Survival time [10]: 9.9 days
Survival time [7]: 10.9 days
Survival [11]: 8
